Results from ChEMBL document CHEMBL3751740, “New MKLP-2 inhibitors in the paprotrain series: Design, synthesis and biological evaluations” (Bioorg Med Chem, 2016).
Activity calls are given as the source filed them. No cut-off for these calls is given here.

Legend:
[1] = target: T1, Kinesin-like protein KIF23 (Homo sapiens) (UniProt Q02241); assay: Inhibition of porcine brain microtubule-stimulated human recombinant GST-tagged MKLP1 ATPase activity at 15 uM by microplate reader in presence of Mg2+ ATP relative to control
T1 sequence (whole entry): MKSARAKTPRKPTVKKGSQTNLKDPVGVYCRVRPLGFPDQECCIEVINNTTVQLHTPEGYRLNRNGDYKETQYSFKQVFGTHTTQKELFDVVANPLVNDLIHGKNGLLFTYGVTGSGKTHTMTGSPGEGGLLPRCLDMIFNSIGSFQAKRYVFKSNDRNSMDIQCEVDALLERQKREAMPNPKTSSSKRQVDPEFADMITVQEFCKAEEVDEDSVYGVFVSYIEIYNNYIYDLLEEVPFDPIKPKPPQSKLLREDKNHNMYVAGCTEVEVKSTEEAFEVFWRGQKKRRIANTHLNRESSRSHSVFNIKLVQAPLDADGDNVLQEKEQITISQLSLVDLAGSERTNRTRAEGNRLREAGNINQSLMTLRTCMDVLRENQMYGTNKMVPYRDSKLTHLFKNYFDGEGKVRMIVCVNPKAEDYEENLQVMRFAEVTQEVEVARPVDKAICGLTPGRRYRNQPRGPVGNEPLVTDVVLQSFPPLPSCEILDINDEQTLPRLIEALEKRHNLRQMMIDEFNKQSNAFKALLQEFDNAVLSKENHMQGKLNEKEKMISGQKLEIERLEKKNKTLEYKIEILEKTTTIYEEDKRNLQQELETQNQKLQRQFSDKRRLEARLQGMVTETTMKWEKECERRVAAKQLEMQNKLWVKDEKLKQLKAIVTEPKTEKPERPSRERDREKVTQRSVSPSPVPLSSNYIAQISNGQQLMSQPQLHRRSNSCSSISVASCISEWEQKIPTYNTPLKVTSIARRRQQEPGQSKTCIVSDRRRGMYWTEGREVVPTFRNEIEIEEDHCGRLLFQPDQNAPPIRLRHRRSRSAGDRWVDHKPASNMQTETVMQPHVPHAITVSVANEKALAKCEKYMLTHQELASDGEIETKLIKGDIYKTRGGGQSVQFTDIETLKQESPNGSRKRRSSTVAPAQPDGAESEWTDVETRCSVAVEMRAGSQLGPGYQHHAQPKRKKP
Procedure, shortened: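 Each kinesin motor domain was tested against MT-stimulated ATPase at 22 °C in triplicate, with compounds at 15 µM. Buffer was 7.5 mM PIPES-NaOH pH 7.0 with MgCl2, Taxol, ELIPA reagents and 1.25 mg/mL MTs. Reactions were started with 1 mM Mg2+ATP and read kinetically at 360 nm. Monastrol and AMP-PNP (1 mM) were the controls.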

[2] = target: T2, Kinesin-like protein KIF20A (Homo sapiens, UniProt O95235); assay: Inhibition of N-terminal MKLP2 (56 to 505 residues) ATPase basal activity isolated from human hepatocellular carcinoma cells by pyruvate kinase/lactate dehydrogenase enzyme linked assay
T2 sequence (O95235 whole entry): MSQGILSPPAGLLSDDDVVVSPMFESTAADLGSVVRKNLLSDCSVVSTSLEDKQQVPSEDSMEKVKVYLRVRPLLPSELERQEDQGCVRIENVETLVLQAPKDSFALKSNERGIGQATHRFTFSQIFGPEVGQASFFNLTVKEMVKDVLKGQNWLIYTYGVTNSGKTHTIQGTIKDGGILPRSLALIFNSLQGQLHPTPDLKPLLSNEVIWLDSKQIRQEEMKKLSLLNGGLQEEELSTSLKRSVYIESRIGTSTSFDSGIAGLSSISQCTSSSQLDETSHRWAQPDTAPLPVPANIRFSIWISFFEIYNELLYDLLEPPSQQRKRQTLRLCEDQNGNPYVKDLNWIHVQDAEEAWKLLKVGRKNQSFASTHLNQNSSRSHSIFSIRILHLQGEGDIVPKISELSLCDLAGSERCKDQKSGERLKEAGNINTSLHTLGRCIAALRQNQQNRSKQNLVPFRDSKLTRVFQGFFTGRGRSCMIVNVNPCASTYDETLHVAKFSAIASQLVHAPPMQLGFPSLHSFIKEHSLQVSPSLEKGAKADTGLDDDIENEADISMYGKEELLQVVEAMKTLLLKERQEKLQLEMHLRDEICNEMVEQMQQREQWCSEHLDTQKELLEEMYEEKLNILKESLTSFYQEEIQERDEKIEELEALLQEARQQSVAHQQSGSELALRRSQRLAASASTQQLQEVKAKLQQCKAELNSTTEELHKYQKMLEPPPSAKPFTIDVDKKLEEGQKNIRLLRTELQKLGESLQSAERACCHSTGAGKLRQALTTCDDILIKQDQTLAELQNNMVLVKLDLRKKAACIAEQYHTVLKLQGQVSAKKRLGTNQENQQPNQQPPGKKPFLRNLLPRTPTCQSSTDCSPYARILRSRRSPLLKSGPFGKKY

[3] = target: T2, Kinesin-like protein KIF20A; assay: Inhibition of microtubule-stimulated N-terminal MKLP-2 (56 to 505 residues) ATPase activity isolated from human hepatocellular carcinoma cells by pyruvate kinase/lactate dehydrogenase enzyme linked assay; conditions: read-out: IC50
Ovis aries [4] = species: Ovis aries; assay: Inhibition of sheep brain tubulin polymerization by UV spectrophotometric analysis; design: concentration or dose not given beside the values
Procedure, shortened: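 Tubulin purified from sheep brain by two assembly/disassembly cycles, about 2–3 mg/mL in 0.1 M MES, 0.5 mM MgCl2, 1 mM EGTA, 1 mM GTP, pH 6.6. Compound in DMSO added at 0 °C, then moved to a 37 °C thermostated cell. Assembly followed by turbidity at 350 nm for a few min.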

KB [5] = assay: Growth inhibition of human KB cells at 10 uM after 72 hrs by MTS assay; format: functional; conditions: read-out: GI
Procedure, shortened: (§1)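 KB cells were grown in DMEM with 25 mM glucose and 10% FCS at 37 °C, 5% CO2, and seeded at 500 cells/well. 24 h later, compound in DMSO (1% final) was added at 10 µM or 1 µM for 72 h; controls received DMSO alone. Runs were in duplicate. Viable cells were read with MTS at 490 nm.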

K562 = assay: Growth inhibition of human K562 cells incubated for 4 days by WST-1 assay; format: functional; conditions: K562, 96 h
Procedure, shortened: (§2)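 Cells were kept at 37 °C under 5% CO2 and plated on day 0 at 500–5000 cells/well. On day 1 they received ten concentrations from 0.0025 to 50 µM (final), in triplicate. On day 4 WST-1 was added, followed by 30 min–4 h incubation and absorbance at 450 nm. GI50 is the concentration killing 50% of cells.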

MCF7 = assay: Growth inhibition of human MCF7 cells incubated for 4 days by WST-1 assay; format: functional; conditions: MCF7, 96 h; procedure, shortened: as §2
Ovis aries [6] = species: Ovis aries; assay: Induction of sheep brain microtubule disassembly by UV spectrophotometric analysis
Procedure, shortened: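 Sheep brain tubulin, purified by two assembly/disassembly cycles and held in MES buffer with GTP at pH 6.6, was polymerized at 37 °C for 10 min. Compound was then added to the MTs at 0 °C and depolymerization was followed over the next few minutes by turbidity at 350 nm.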

KB [7] = assay: Growth inhibition of human KB cells at 1 uM after 72 hrs by MTS assay; format: functional; conditions: read-out: GI; procedure, shortened: as §1

inhibition [1]	IC50 ([2]; read-out: IC50)	IC50 [3]	inhibition (Ovis aries [4])	GI50 (K562)	GI50 (MCF7)	inhibition (Ovis aries [4]; concentration not given here)	Activity (Ovis aries [6])	Compound	inhibition of growth at 10 µM (KB [5])	inhibition of growth at 1 µM (KB [7])	IC50 [2]
< 20%								CCOC(=O)C1=C(C)NC(=S)NC1c1cccc(O)c1 (centres undefined)			
< 20%	5.6 µM	5.4 µM				54%	inactive	COc1ccc2c(/C(C#N)=C/c3cccnc3)c[nH]c2c1	87%	78%	
< 20%	4.2 µM	3.3 µM	inactive				inactive	COc1cccc2[nH]cc(/C(C#N)=C/c3cccnc3)c12	27%		

Second part, the molecule before the results:

Compound	inhibition [1]	IC50 ([2]; read-out: IC50)	IC50 [3]	inhibition (Ovis aries [4])	GI50 (K562)	GI50 (MCF7)	inhibition (Ovis aries [4]; concentration not given here)	Activity (Ovis aries [6])	inhibition of growth at 10 µM (KB [5])	inhibition of growth at 1 µM (KB [7])	IC50 [2]
COc1ccc2[nH]cc(/C(C#N)=C/c3cccnc3)c2c1	< 20%	1.2 µM	0.23 µM	inactive	4 µM	15.8 µM			57%		
N#C/C(=C\c1ccc2c(c1)OCO2)c1c[nH]c2ccccc12	< 20%	14.3 µM	5.1 µM				35%	inactive	100%	11%	
N#C/C(=C\c1cccnc1)c1c[nH]c2ccc(OCc3ccccc3)cc12	< 20%		1.3 µM				12%	inactive	57%		Not Active
